We go through 11 molecules from ChEMBL document CHEMBL4699606, “New type of anti-influenza agents based on benzo[d][1,3]dithiol core” (Bioorg Med Chem Lett, 2020).

Data set [1] is described as follows: Antiviral activity against Influenza A virus (A/California/07/09(H1N1))pdm09 infected in MDCK cells assessed as reduction in viral replication preincubated with compound for 1 hr followed by viral infection and measured after viral cultivation for 48 hrs by hemagglutination test. The class given is functional, cell-based, Influenza A virus (A/California/07/2009(H1N1)).

Data set [2] can be described thus: Cytotoxicity against dog MDCK cells assessed as reduction in cell viability by MTT assay. The class given is cell-based, Canis lupus familiaris. (Tetrazolium dyes change colour on reduction, which living cells bring about.)
Data set [3] is described as follows: Selectivity index, ratio of CC50 for dog MDCK cells to IC50 for Influenza A virus (A/California/07/09(H1N1)) pdm09 infected in MDCK cells. The class given is toxicity, cell-based. Particulars: read-out: Ratio CC50/IC50.
The test system of another data set is MDCK. The experiment in a line: Antiviral activity against Influenza A virus (A/California/07/09(H1N1))pdm09 infected in MDCK cells assessed as suppression of viral replication at early stage of viral cycle after 2 hpi by time of addition assay. The class given is functional, cell-based. To be noted: Influenza A virus (A/California/07/2009(H1N1)), time 2.0 hrs. The method in brief: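 Time-of-addition study in MDCK cells. Compound added at set times relative to infection (time 0 = moment of infection). Read-out was the infectious activity of viral progeny, assayed in MDCK cells.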

The subject of data set [4] is Influenza A virus (A/California/07/2009(H1N1)). Put plainly: Inhibition of Influenza A virus (A/California/07/09(H1N1))pdm09 hemagglutinin receptor binding activity.
For data set [5] the test system is unchanged. The experiment in a line: Anti-membranotropic activity against Influenza A virus (A/California/07/09(H1N1))pdm09 hemagglutinin assessed as inhibition of HA-driven chicken erythrocytes membrane fusion incubated for 30 mins by fusogenic activity assay. The method in brief: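 Compound mixed with virus and held 30 min at room temperature, then combined with 0.75% chicken erythrocytes at +4 °C. Fusion was triggered with MES buffer at pH 5.0. After erythrocytes sedimented, haemoglobin released by membrane lysis was read as optical density at 405 nm.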

The source made the active and inactive calls. No cut-off for these calls is given here.

As a reminder, the IC50 is the concentration needed to halve the response being measured. Usually CC50 stands for the concentration at which the toxic effect on the cells reaches its halfway point. Consider `O=C(CN1CCOCC1)Nc1cc(C(F)(F)F)cc2sc(=O)sc12`, for which, in data set [1], the half-maximal inhibitory concentration (IC50) came to 5 µM. Further, the CC50 in data set [2] came to 13 µM. In addition, the selectivity ratio in data set [3] worked out at 3.

As to `CC(N)C12CC3CC(CC(C3)C1)C2` (stereo not given) [RIMANTADINE], in data set [1], the IC50 came to 41 µM. Besides, the selectivity ratio in data set [3] amounted to 9.

In the case of `O=C(CN1CCCCC1)Nc1cc(C(F)(F)F)cc2sc(=O)sc12`, the IC50 in data set [1] was found to be 18 µM. Also, the half-maximal cytotoxic concentration (CC50) in data set [2] was determined as 532 µM. Further, the result in the data set with MDCK was Active. Moreover, the selectivity ratio in data set [3] stood at 29. Further, in data set [4], the inhibition entry is “inactive”. Moreover, the inhibition entry in data set [5] was “Dose-dependent effect”.

As to `O=C(CCN1CCCCC1)Nc1cc(C(F)(F)F)cc2sc(=O)sc12`, the 50% inhibitory concentration (IC50) in data set [1] was over 28.2 µM. The CC50 in data set [2] was 34 µM. For the same molecule, in data set [3], the selectivity ratio came to 1.

With `O=C(CN1CCCC1)Nc1cc(C(F)(F)F)cc2sc(=O)sc12`, the concentration for half-maximal inhibition (IC50) in data set [1] came out at 191 µM. For the same molecule, in data set [2], the CC50 was over 829 µM. Further, the selectivity ratio in data set [3] turned out to be 4.

In the case of `CC(=O)Nc1cc(C(F)(F)F)cc2sc(=O)sc12`, the IC50 in data set [1] came to 38 µM. Also, in data set [2], the 50% cytotoxic concentration (CC50) turned out to be 95 µM. Besides, the selectivity ratio in data set [3] is 3.

Regarding `Nc1cc(C(F)(F)F)cc2sc(=O)sc12`, the IC50 in data set [1] was found to be 19 µM. In data set [2], the CC50 was 212 µM. Moreover, the selectivity ratio in data set [3] was 11.

`O=C(Nc1cc(C(F)(F)F)cc2sc(=O)sc12)C(F)(F)F`: in data set [1], the half-inhibitory concentration (IC50) amounted to 0.2 µM. Besides, the half-maximal cytotoxic concentration (CC50) in data set [2] amounted to 2.2 µM. Moreover, the selectivity ratio in data set [3] was found to be 12.

In the case of `NC(=O)c1ncn([C@@H]2O[C@H](CO)[C@@H](O)[C@H]2O)n1` [RIBAVIRIN], the IC50 in data set [1] was found to be 44 µM. Besides, the cytotoxic concentration (CC50) in data set [2] is over 2130 µM. Also, the selectivity ratio in data set [3] was found to be 48.

On to `O=C(CCN1CCCC1)Nc1cc(C(F)(F)F)cc2sc(=O)sc12`, for which the half-inhibitory concentration (IC50) in data set [1] was 6 µM. Also, the cytotoxic concentration (CC50) in data set [2] amounted to 75 µM. Also, the selectivity ratio in data set [3] worked out at 12.

In the case of `O=C(CCN1CCOCC1)Nc1cc(C(F)(F)F)cc2sc(=O)sc12`, the IC50 in data set [1] was found to be 9 µM. The half-maximal cytotoxic concentration (CC50) in data set [2] stood at 104 µM. The selectivity ratio in data set [3] worked out at 11.
